High-throughput results (PubChem BioAssay)
The full list was thinned out, with hits kept by preference.
N-glyco inh: blocks N-linked glycosylation in D54 reporter cells | D54 ERlucT glycosylation luciferase reporter, 24 h; percent of 100 nM tunicamycin response | reporter increase, % at 12.5 µM | actives 0.23% (n = 360,000);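 active means mean luciferase reporter signal, scaled so untreated is 0 and the glycosylation-blocking control 100, at or above a set limit in every replicate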;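 further: luciferase carries N-glycosylation sites so blocking glycosylation raises the light; 0% = median of neutral control wells and 100% = median of 100 nM tunicamycin wells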
ALR inh: blocks human ALR sulfhydryl oxidase activity. P55789. purified ALR, DTT oxidation, H2O2 HRP-luminol luminescence. inhibition, % (test concentration not listed). actives 3.8% (n = 290,000). AID 485317;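 active means mean replicate inhibition above about 79%, with every replicate also reaching it, limit read from the data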
Target sequence (P55789 whole entry, looked up): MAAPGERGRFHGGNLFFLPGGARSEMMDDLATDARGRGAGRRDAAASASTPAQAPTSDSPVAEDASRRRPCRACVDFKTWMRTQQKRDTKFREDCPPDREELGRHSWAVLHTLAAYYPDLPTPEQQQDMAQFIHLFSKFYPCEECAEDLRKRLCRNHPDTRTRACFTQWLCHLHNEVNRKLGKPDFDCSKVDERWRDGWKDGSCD
T cell modulator: T cell immune modulation candidate. response (vesicle binding), % at 7 µM. 2C CD8+ T cell-vesicle binding, flow cytometry; active compounds read low. actives 0.068% (n = 330,000);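 active means response, share of CD8 T cells binding vesicles, and their 90th percentile fluorescence all below set limits, cut at about 80% in these data, passing the limit was not always enough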;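 further: values below 100% mean blocked vesicle binding to the CD8+ T cells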
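Assay system – 2C mouse CD8+ T cells · Also added – QL9-loaded Drosophila micro-vesicles · Timing – Cell–vesicle co-incubation 1.5 h at 37 °C, staining 20 min on ice · Signal – flow cytometry of vesicle-bound cells · Measure – percent CD8+ FL2 mean versus row control · Controls – Peptide-free naked vesicles (low) and QL9 vesicles with 0.7% DMSO vehicle (high)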
* marks the source's active call; other numbers are inactive results.

CCOC(=O)c1cccc(NC(=O)CSc2nnc(C)n2CC2CCCO2)c1 (stereo not given) was read as N-glyco inh -0.3, ALR inh -1.2 and T cell modulator 281.4.
COc1ccccc1C=CC(=O)C=Cc1ccccc1OC was read as N-glyco inh 18.3.
COc1cc(/C=N/NC(=O)Cn2nnc3ccccc32)ccc1O was read as N-glyco inh 2.4, ALR inh 92.2* and T cell modulator 211.6.
Screening COc1ccc(N/N=C(\C#N)C(=N)N2CCCCC2)cc1 returned N-glyco inh -6.0, ALR inh 99.1* and T cell modulator 212.8.
Screening Cc1c(C(=O)Nc2ccc(S(N)(=O)=O)cc2)oc2ccc(Cl)cc12 returned N-glyco inh -0.7, ALR inh -2.9 and T cell modulator 145.1.
For CN(C)C(CNC(=O)CSc1nc2ccccc2c(=O)n1Cc1ccco1)c1ccccc1 (stereo not given) the results were N-glyco inh -0.3, ALR inh 6.3 and T cell modulator 617.5.
Cc1cc2cc(C#N)c(N3CCOCC3)nc2cc1Cl was read as N-glyco inh 6.7, ALR inh 66.9 and T cell modulator 139.7.
Screening COc1ccc(OCc2cc(-c3ccc(Cl)cc3)no2)cc1 returned N-glyco inh 2.7, ALR inh -17.1 and T cell modulator 152.6.
`CCN1C(=S)SC(=O)C1=C1C=C(C)N(CCO)C(C)=C1` gave N-glyco inh -6.1, ALR inh 99.4* and T cell modulator 371.4.
Clc1c(-c2nnc3n2CCC3)sc2ccccc12 was read as N-glyco inh -0.1, ALR inh -3.9 and T cell modulator 376.1.
`O=[n+]1cc(-c2ccccc2)n([O-])c2c1CCCCC2` gave N-glyco inh 1.1, ALR inh -13.1 and T cell modulator 466.3.
For CC(=O)Nc1cccc(-c2cn3ccc(C)cc3n2)c1 the results were N-glyco inh -6.3, ALR inh inconclusive and T cell modulator 139.0.
Screening CC(=O)c1cccc(NC(=O)CSCc2ccccc2)c1 returned N-glyco inh -3.7, ALR inh 97.4* and T cell modulator 608.1.
For CCC(c1nnnn1CCOC)N(Cc1cc2c(C)cc(C)cc2[nH]c1=O)CC1CCCO1 (stereo not given) the results were N-glyco inh 1.8, ALR inh -1.7 and T cell modulator 303.2.
For C=CCc1cccc(CNc2nc3ccccc3n2CCN2CCOCC2)c1O the results were N-glyco inh -5.1, ALR inh 15.2 and T cell modulator 362.4.
For Cc1cnc(C(=O)N(c2ccc(N3CCOCC3)cc2)C2C(=O)Nc3ccccc3N=C2c2ccc(F)cc2)cn1 (stereo not given) the results were N-glyco inh 2.4.
COc1cccc(/C=C2\SC(=S)N(NS(=O)(=O)c3ccc(C)cc3)C2=O)c1OC was read as N-glyco inh 0.1, ALR inh 90.6* and T cell modulator 300.9.
CCOc1cc(/C=N\NC(=O)c2c(C)nc3ccccn23)ccc1O was read as N-glyco inh 0.6, ALR inh 88.8* and T cell modulator 261.1.
CCN(CC(=O)Nc1ccc(OC)cc1)C(=O)c1ccc(OCc2c(C)noc2C)cc1 was read as N-glyco inh 0.5.
Screening COc1ccc(C2=NN(Cc3ccccc3)C3C(=O)NC(=O)C23)cc1 (stereo not given) returned N-glyco inh 3.3, ALR inh 12.5 and T cell modulator 258.9.
`CC(=O)Nc1ccc(SCC(=O)O)cc1` gave N-glyco inh 1.7, ALR inh 53.5 and T cell modulator 310.1.
Screening COC(=O)c1ccc(NC(=O)N2CCOCC2)cc1 returned N-glyco inh 0.0, ALR inh 27.9 and T cell modulator 171.4.
Screening COCc1nnc(NC(=O)c2ccc(S(=O)(=O)N3CCCc4ccccc43)cc2)o1 returned N-glyco inh 4.6, ALR inh 85.6* and T cell modulator inactive.
CCOc1ccc(-n2c(N)c(C(=O)N3CCN(C)CC3)sc2=S)cc1 was read as N-glyco inh -1.2, ALR inh 21.4 and T cell modulator 137.6.
`CC(=O)NC(C)c1cc(Cl)c2ccccc2c1O` (stereo not given) gave N-glyco inh 5.1, ALR inh -3.4 and T cell modulator 447.3.
`O=C(O)C1C2C=CC(C2)C1C(=O)Nc1ccc2c(c1)OCCO2` (stereo not given) gave N-glyco inh -14.2, ALR inh -29.0 and T cell modulator 400.5.
Screening Cc1ccc(C(=O)CSc2nnc(-c3ccco3)n2Cc2ccccc2)cc1 returned N-glyco inh -2.3, ALR inh 1.8 and T cell modulator 166.1.
For O=S(=O)(N/N=C\c1ccc2c(c1)OCO2)c1ccc(F)cc1 the results were N-glyco inh -2.4, ALR inh 86.4* and T cell modulator 357.2.
Screening CC1C(=O)Nc2ccc(S(=O)(=O)N3CCCCCC3)cc21 (stereo not given) returned N-glyco inh 1.3, ALR inh -6.4 and T cell modulator 514.3.
Screening Nc1ncc(-c2ccc([N+](=O)[O-])cc2)cn1 returned N-glyco inh 6.0, ALR inh -10.0 and T cell modulator 186.3.
COc1ccc(C(C)=O)cc1CSc1ncccn1 was read as N-glyco inh -0.4, ALR inh 43.9 and T cell modulator 181.0.
